# Active and inactive are the calls of the source. How the calls were made is not given here.
# Molecular target: Muscarinic acetylcholine receptor M4 (Rattus norvegicus) (UniProt P08485)
# Experiment: M4 receptor potentiation by M5-directed compounds, selectivity assay for M5 PAM discovery project, CHO cells, rat M4, calcium flux (AID 651935)
# In short: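 Material: Rat M4/Gqi5 CHO-K1 cells | Medium: HBSS plus HEPES and probenecid, pH 7.4 | Probe or stimulus: Acetylcholine EC20 | Compound dosing: 0.3% DMSO final | Times: Acetylcholine stimulation 50 s, calcium read at 25 °C | Detection: Calcium mobilization by Fluo-4 AM fluorescence | Read-out basis: % of maximal acetylcholine response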
# Sequence of Muscarinic acetylcholine receptor M4 (Rattus norvegicus) (P08485 whole entry, looked up): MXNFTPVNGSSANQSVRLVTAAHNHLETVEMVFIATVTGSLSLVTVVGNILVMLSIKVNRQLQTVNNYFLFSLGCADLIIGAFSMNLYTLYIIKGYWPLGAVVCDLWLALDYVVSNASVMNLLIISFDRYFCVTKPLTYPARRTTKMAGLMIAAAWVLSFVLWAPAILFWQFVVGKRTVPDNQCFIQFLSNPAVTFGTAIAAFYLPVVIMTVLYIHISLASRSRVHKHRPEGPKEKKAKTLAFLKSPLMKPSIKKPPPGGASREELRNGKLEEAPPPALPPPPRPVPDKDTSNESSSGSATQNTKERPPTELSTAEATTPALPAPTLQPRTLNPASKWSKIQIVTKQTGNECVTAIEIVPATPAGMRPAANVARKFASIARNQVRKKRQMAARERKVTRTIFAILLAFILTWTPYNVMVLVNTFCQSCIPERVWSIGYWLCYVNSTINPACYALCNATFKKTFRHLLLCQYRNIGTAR
smiles,measurement,value
O=C1C(=O)N(CCOc2ccccc2)c2ccc(OC(F)(F)F)cc21,outcome,inactive

# — PubChem BioAssay AID651935 (Vanderbilt Specialized Chemistry Center, 2012)
